Experimental data gathered from unrelated publications.
Target: Phosphatidylinositol 4-phosphate 5-kinase type-1 gamma (PIP5K1C, Homo sapiens, UniProt O60331)

`CS(=O)(=O)Nc1cccc(-c2csc(NC(=O)CSc3nc4nccnc4c(=O)n3CCc3ccccc3)n2)c1` has an inhibition of 0% (enzyme activity; inhibitor; 10 µM).
`Cc1cc(NC(=O)c2cccc3cc(-c4cccc5[nH]nc(N)c45)ccc23)ccc1F` gave an activity vs control of 110% (enzyme activity; inhibitor; 0.1 µM).
`Cc1ccc(NC(=O)c2ccc(C)c(C(F)(F)F)c2)cc1C#Cc1nn(C2CCC(O)CC2)c2ncnc(N)c12` (centres unmarked) has a remaining signal of 98% (cell-free assay; 10 µM).
For `CN1CC(Oc2cnc(C#N)cc2-c2ccn3nc(NC(=O)C4CC4)cc3c2)C1`, the inhibition was -3% (enzyme activity; inhibitor; 1 µM).
`Cc1cnc(NC2CCOCC2)nc1-n1cnc(C(=O)NC(CN)c2cc(F)cc(Cl)c2)c1` (centres unmarked) has a remaining activity of 96% (enzyme activity; inhibitor; radiometric; 1 µM).
`CNCc1ccccc1-c1csc([C@@H](C)Nc2nc(C)nc3cc(OC)c(OC)cc23)c1` has a remaining binding of 88% (cell-free assay; competition with immobilised ligand; 1 µM).
`Nc1ncnc2occ(-c3ccc(NC(=O)Nc4cc(C(F)(F)F)ccc4F)cc3)c12` gave a remaining signal of 0% (cell-free assay; 20 µM).
`CC1=C(C#N)C(c2ccc3c(c2)c(NC(=O)c2ccccc2C)nn3C)C(C#N)=C(C)N1` has a remaining binding of 91% (cell-free assay; competition with immobilised ligand; 1 µM).
The remaining signal of `Cc1ccc(C(=O)Nc2ccc(CN3CCN(C)CC3)c(C(F)(F)F)c2)cc1C#Cc1cnc2cccnn12` is reported as 100% (cell-free assay; 23.5 nM).
For `COc1cc(Cl)c(C(=O)N[C@@H](CN[C@H]2CC[C@@H](N)CC2)Cc2ccc(C#N)cc2)cc1-c1ccc(CN[C@H](C)c2ccc(C)cc2)o1`, the remaining activity was 96% (enzyme activity; inhibitor; 1 µM).
The inhibition of `O=C(CSc1nc2nccnc2c(=O)n1CCc1ccccc1)Nc1nccs1` is reported as 12% (enzyme activity; inhibitor; 10 µM).
